“Also recorded” adds a separate entry of the source.
Legend:
Format in all cases: cell-based, human
Caco-2 cells [1] = assay: MTT cell viability assay; conditions: for concentration at which toxicity was observed: 3 days-period of exposure; for Cell viability (J10), concentration given for the effect: day 10, p < 0.05; for concentration at which impact on viability appeared: appeared later (J7)
Procedure, shortened: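 Caco-2 (passage 25–39) were seeded at 5 × 10^4/well. After 20 h they received 0.1–100 μM test compound, alone or as an equimolar mixture, in 4% FBS medium, renewed every 48 h, for 3, 7 and 10 days. MTT (0.5 mg/ml in RPMI) was added for 4 h at 37 °C and stopped with SDS/NaOH. Absorbance was read at 570/690 nm as % of DMSO control; EC50 was taken from the dose–response curve. Three experiments, each in quadruplicate.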

Caco-2 cell monolayer [2] = assay: Transepithelial electrical resistance; conditions: for TEER (J10), direction of effect: 1-25 μM, 10 days, vs control; for TEER (J10), concentration given for the effect: day 10
Procedure, shortened: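 Caco-2 were grown on collagen-coated Transwells (2.5 × 10^5 cells/well) for 4 days. They were then exposed apically and basolaterally to 1, 5, 10 or 25 μM test compound or 0.1% DMSO, renewed every 2 days. Resistance was measured at days 0, 3, 7 and 10 and expressed in Ω cm2. Mean ± SEM of 3 independent experiments, each in triplicate.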

Caco-2 cell monolayer [3] = assay: Phenol red diffusion; conditions: 1-25 μM, day 10, vs control
Procedure, shortened: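 Monolayers were grown on collagen-coated Transwells (2.5 × 10^5 cells/well) for 4 days. Then 1, 5, 10 or 25 μM test compound or 0.1% DMSO was added to both compartments in 4% FBS medium, renewed every 2 days. At day 10, phenol red medium was placed apically and phenol red-free medium basolaterally. Apical-to-basolateral diffusion over 4 h was read at 560 nm and expressed as percent diffusion.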

[4] = test system: Alkaline phosphatase activity in Caco-2 cells; assay: Alkaline phosphatase assay for cell differentiation; conditions: for ALP activity (J10), direction of effect: 1-25 μM, 10 days, vs control, p < 0.01; for ALP activity (J10), concentration given for the effect: day 10, p < 0.01
Procedure, shortened: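 Caco-2 seeded at 1.125 × 10^5 cells/well and treated next day with 1, 5, 10 or 25 μM of test compound, or 0.1% DMSO vehicle, for 10 days in 4% FBS medium, renewed every 48 h. Cells were scraped into cold 50 mM Tris pH 7.5 and needle-homogenised. Lysate ALP hydrolysed pNPP over 30 min at pH 10.4, 37 °C; p-nitrophenol read at 405 nm, per mg protein, as % of control.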

Caco-2 cells [5] = assay: Lipid peroxidation measurement; conditions: 48 h exposure; for Lipid peroxidation, concentration given for the effect: p < 0.01; for TBARS level with respect to control: 25 μM
Procedure, shortened: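 Cells were seeded at 1.25 × 10^5/well and exposed for 48 h to 25 or 100 μM test compound. Culture medium was mixed with HCl and TBA buffer, heated 10 min at 95 °C, ice-cooled and extracted with n-butanol. Absorbance was read at 532 nm. MDA equivalents were calculated from a TMOP calibration curve.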

Caco-2 cells [6] = assay: Intracellular ROS; conditions: 6 h exposure, p < 0.05; for H2O2 production, direction of effect: 25 or 100 μM, vs control
Procedure, shortened: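 Cells were plated at 5 × 10^4/well and grown 48 h in 10% FBS medium, then washed with PBS. They were exposed for 6 h at 37 °C to 25 or 100 μM test compound in HBSS containing 5 μM H2-DCFDA; controls had 0.025% DMSO. After PBS washes, fluorescence was read at ex 485/em 530 nm.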

Caco-2 cells [7] = assay: Detection of apoptosis and necrosis by Hoechst 33342 and PI staining; conditions: 25 μM, 48 h; for Percent of necrosis in treated vs control cells: ratio of percentage of necrotic cells in treated versus untreated cells
Procedure, shortened: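 Cells were seeded at 1.25 × 10^5/well. After 20 h they received 25 μM test compound, alone or as an equimolar mixture, for 48 h. They were stained with Hoechst 33342 (5 μg/ml) plus PI (1 μg/ml) for 30 min at 37 °C in the dark, then washed. Normal, apoptotic and necrotic cells were counted in four random fields per well. Three independent experiments, each in triplicate.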

[8] = test system: catalase (CAT) activity in Caco-2 cells; assay: Antioxidant enzyme assay: catalase; conditions: 10 days, 1, 5, 10 and 25 μM, vs control
Procedure, shortened: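 Cells at 1.5 × 10^5/well were exposed next day to 1–25 μM test compound or vehicle, renewed every 48 h. At day 10 they were sonicated in 50 mM phosphate pH 7 with 1 mM EDTA. Catalase was measured in the 105,000 × g (1 h, 4 °C) supernatant as H2O2 decomposition followed at 240 nm for 30 s. Specific activity is given as % of control.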

[9] = test system: glutathione peroxidase (GPx) activity in Caco-2 cells; assay: Antioxidant enzyme assay: glutathione peroxidase; conditions: 10 days, 1, 5, 10 and 25 μM, vs control
Procedure, shortened: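 GPx activity was measured in Caco-2 exposed to 1–25 μM test compound or vehicle for 10 days. Cells were sonicated in 50 mM phosphate pH 7 with 1 mM EDTA and the 105,000 × g supernatant was used. The assay was coupled to glutathione reductase with H2O2 and NADPH, and NADPH loss was followed at 340 nm. Specific activity is given as % of control.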

[10] = test system: superoxide dismutase (SOD) activity in Caco-2 cells; assay: Antioxidant enzyme assay: superoxide dismutase; conditions: 10 days, 1, 5, 10 and 25 μM, vs control
Procedure, shortened: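 Supernatant at 105,000 × g from sonicated Caco-2 was used, after 10 days' exposure to 1–25 μM test compound or vehicle. Superoxide came from xanthine–xanthine oxidase, and inhibition of NBT reduction was followed kinetically at 560 nm for 5 min over several protein amounts. One unit inhibits formazan formation by 50%. Specific activity is given as % of control.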

[11] = test system: phospho-Akt (Ser473) in Caco-2 cells; assay: Western blot analysis of Akt; conditions: 25 μM, compared to control
Procedure, shortened: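 Cells at 1.5 × 10^5/well were exposed 20 h after seeding to 25 μM of each test compound or the mixture for 10 days. Lysis was in RIPA with protease and phosphatase inhibitors. 25 μg protein was resolved by SDS-PAGE and blotted to nitrocellulose. Blots were probed overnight at 4 °C with anti-phospho-Akt Ser473 (1/2000) and anti-Akt1/2/3 (1/1000), then detected with 800 nm infrared-dye secondaries and quantified by relative fluorescence. Three independent experiments.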

Caco-2 cells [12] = assay: Observation of morphologic changes; conditions: 25 μM, 72 h, phase contrast microscopy
Procedure, shortened: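 Cells were seeded at 1.125 × 10^5/well and grown 20 h. They were then exposed to 25 μM test compound for 72 h and morphology was examined by phase-contrast microscopy.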

Q: What does the source list for `O=C(NC(=O)c1c(F)cccc1F)Nc1cc(Cl)c(F)c(Cl)c1F` [TBZ, teflubenzuron]?
A: concentration at which toxicity was observed (Caco-2 cells [1]): 5 µM; Cell viability (J10), concentration given for the effect (Caco-2 cells [1]): 5 µM; TEER (J10), direction of effect (Caco-2 cell monolayer [2]): net decrease; TEER (J10), concentration given for the effect (Caco-2 cell monolayer [2]): 5 µM; Apparent permeability (J10) (phenol red diffusion), direction of effect (Caco-2 cell monolayer [3]): increase of the apparent permeability; ALP activity (J10), direction of effect [4]: increased its activity; ALP activity (J10), concentration given for the effect [4]: 5 µM; Lipid peroxidation, concentration given for the effect (Caco-2 cells [5]): 25 µM; H2O2 production, concentration given for the effect (Caco-2 cells [6]): 100 µM; Percent of necrosis in treated vs control cells (Caco-2 cells [7]): 3.8; CAT activity [8]: no change; GPx activity [9]: no change; SOD activity [10]: no change

Q: How did the EC50 (Caco-2 cells [1]; Caco-2 cells, 10 days exposure, 0.1-100 μM, mean ± SEM) turn out when `N#Cc1nn(-c2c(Cl)cc(C(F)(F)F)cc2Cl)c(N)c1[S+]([O-])C(F)(F)F` (stereo not shown) [FPN, fipronil] was run?
A: 18.1 ± 0.5 µM

Q: What about the “concentration at which impact on viability appeared” value (Caco-2 cells [1]) of the same compound?
A: 5 µM

Q: What about the “Cell viability (J10), concentration given for the effect” value (“Cell viability (J10)” below) (Caco-2 cells [1]) of the same compound?
A: 5 µM

Q: And the “TEER (J10), direction of effect” value (Caco-2 cell monolayer [2])?
A: failed to produce a clear and noticeable change

Q: What about the “ALP activity (J10), direction of effect” value [4] of the same compound?
A: decreased ALP activity

Q: And the “ALP activity (J10), concentration given for the effect” value (“ALP activity (J10) … for the effect” below) [4]?
A: 10 µM

Q: And the “TBARS level with respect to control” value (Caco-2 cells [5])?
A: 192.45%

Q: What about the “Lipid peroxidation, concentration given for the effect” value (“Lipid peroxidation” for short) (Caco-2 cells [5]) of the same compound?
A: 25 µM

Q: What about the “H2O2 production, direction of effect” value (Caco-2 cells [6]) of the same compound?
A: strongest effect

Q: And the “H2O2 production, concentration given for the effect” value (shortened to “H2O2 production … for the effect”) (Caco-2 cells [6])?
A: 100 µM

Q: And the apoptotic cells (Caco-2 cells [7]; vs control)?
A: huge increased

Q: And the “percentage of necrotic cells” value (Caco-2 cells [7]; vs control)?
A: increased to a lesser extent

Q: And the “Percent of necrosis in treated vs control cells” value (“Percent of necrosis in treated” below) (Caco-2 cells [7])?
A: 3.2

Q: What about the GPx activity [9] of the same compound?
A: increase

Q: What about the “level of phospho-Akt (Ser473)” value [11] of the same compound?
A: reduced level; also recorded: greatest impact

Q: What about the “morphological changes / cell density” value (Caco-2 cells [12]) of the same compound?
A: reduction of cell density

Q: Which results are given for `CC1(C)[C@H](C(=O)O[C@H](C#N)c2cccc(Oc3ccccc3)c2)[C@@H]1/C=C(\Cl)C(F)(F)F` (racemic) [LCT, lambda-cyhalothrin]?
A: concentration at which impact on viability appeared (Caco-2 cells [1]): 1 µM; Cell viability (J10), concentration given for the effect (Caco-2 cells [1]): 1 µM; TEER (J10), direction of effect (Caco-2 cell monolayer [2]): significant increase; TEER (J10), concentration given for the effect (Caco-2 cell monolayer [2]): 25 µM; Apparent permeability (J10) (phenol red diffusion), direction of effect (Caco-2 cell monolayer [3]): decrease of membrane permeability; ALP activity (J10), direction of effect [4]: increased its activity; ALP activity (J10), concentration given for the effect [4]: 1 µM; Lipid peroxidation, concentration given for the effect (Caco-2 cells [5]): 100 µM; H2O2 production, concentration given for the effect (Caco-2 cells [6]): 100 µM; CAT activity [8]: increase; level of phospho-Akt (Ser473) [11]: greatest impact

Q: How did the “concentration at which toxicity was observed” value (Caco-2 cells [1]) turn out when `COP(=S)(OC)Oc1ccc([N+](=O)[O-])c(C)c1` [FNT, fenitrothion] was run?
A: 1 µM

Q: What about the “Cell viability (J10)” value (Caco-2 cells [1]) of the same compound?
A: 5 µM

Q: What about the “TEER (J10), direction of effect” value (Caco-2 cell monolayer [2]) of the same compound?
A: net decrease

Q: And the “TEER (J10), concentration given for the effect” value (Caco-2 cell monolayer [2])?
A: 10 µM

Q: And the “Apparent permeability (J10) (phenol red diffusion), direction of effect” value (Caco-2 cell monolayer [3])?
A: increase of the apparent permeability

Q: And the “ALP activity (J10), direction of effect” value [4]?
A: decreased ALP activity

Q: What about the “ALP activity (J10) … for the effect” value [4] of the same compound?
A: 5 µM

Q: What about the “TBARS level with respect to control” value (Caco-2 cells [5]) of the same compound?
A: 167.66%

Q: And the “Lipid peroxidation” value (Caco-2 cells [5])?
A: 25 µM

Q: And the “H2O2 production, direction of effect” value (Caco-2 cells [6])?
A: strongest effect

Q: What about the “H2O2 production … for the effect” value (Caco-2 cells [6]) of the same compound?
A: 25 µM

Q: What about the “Percent of necrosis in treated” value (Caco-2 cells [7]) of the same compound?
A: 4.4

Q: What about the GPx activity [9] of the same compound?
A: increase

Q: And the SOD activity [10]?
A: increase

Q: What about the “morphological changes / cell density” value (Caco-2 cells [12]) of the same compound?
A: reduction of cell density

Q: For `CC1(C)[C@H](C(=O)O[C@H](C#N)c2cccc(Oc3ccccc3)c2)[C@@H]1C=C(Br)Br` [DTM, deltamethrin], which “concentration at which impact on viability appeared” value (Caco-2 cells [1]) is on record?
A: 8 µM

Q: What about the “Cell viability (J10)” value (Caco-2 cells [1]) of the same compound?
A: 8 µM

Q: What about the “TEER (J10), direction of effect” value (Caco-2 cell monolayer [2]) of the same compound?
A: significant increase

Q: And the “TEER (J10), concentration given for the effect” value (Caco-2 cell monolayer [2])?
A: 10 µM

Q: And the “Apparent permeability (J10) (phenol red diffusion), direction of effect” value (Caco-2 cell monolayer [3])?
A: decrease of membrane permeability

Q: What about the “ALP activity (J10), direction of effect” value [4] of the same compound?
A: increased its activity

Q: And the “ALP activity (J10) … for the effect” value [4]?
A: 1 µM

Q: And the “Lipid peroxidation” value (Caco-2 cells [5])?
A: 100 µM

Q: What about the “H2O2 production, direction of effect” value (Caco-2 cells [6]) of the same compound?
A: strongest effect

Q: What about the “H2O2 production … for the effect” value (Caco-2 cells [6]) of the same compound?
A: 25 µM

Q: And the “Percent of necrosis in treated” value (Caco-2 cells [7])?
A: 2.7

Q: What about the CAT activity [8] of the same compound?
A: increase

From PMC5598529 (Toxicology Reports, 2014)
